Reference: ChEMBL document CHEMBL3608304, “Anti-inflammatory Labdane Diterpenoids from Leonurus macranthus” (J Nat Prod, 2015)

Experiments:
[1] = Toxicity against mouse BV2 cells assessed as effect on cell viability at 80 uM incubated for 24 hrs by MTT assay; format: cell-based; settings: bv-2, 24 h
BV-2 [2] = experiment: Inhibition of LPS-activated nitric oxide production in mouse BV2 cells pre-treated for 60 mins before LPS challenge for 24 hrs by Griess assay; format: functional, cell-based
Outline: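 LPS-activated BV-2 microglial cells; NO production measured by Griess assay; indomethacin as positive control; results expressed as IC50 (μM).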

BV-2 [3] = experiment: Inhibition of LPS-activated nitric oxide production in mouse BV2 cells at 80 uM pre-treated for 60 mins before LPS challenge for 24 hrs by Griess assay; format: functional

| Structure (SMILES) | IC50 (BV-2 [2]) [µM] | Activity [1] | inhibition at 80 µM (BV-2 [3]) [%] |
| --- | --- | --- | --- |
| CC(=O)OC[C@@]1(C)[C@H](O)CC[C@@]2(C)[C@H]1CC(=O)[C@@H](C)[C@]21CC[C@@](C)(CCO)O1 | 36.9 | Non-toxic |  |
| CC(=O)OC[C@@]1(C)[C@H](O)CC[C@]2(C)C(CCC(C)(O)CCO)=C(C)C(=O)[C@@H](OC(C)=O)[C@@H]12 (stereo partly drawn) |  |  | < 50 |
| CC(=O)O[C@@H]1CC[C@]2(C)C(CCC(C)(O)CCO)=C(C)C(=O)[C@@H](O)[C@H]2[C@@]1(C)CO (stereo partly drawn) |  |  | < 50 |
| CC(=O)OCC[C@]1(C)CC[C@@]2(O1)[C@H](C)C(=O)[C@@H](OC(C)=O)[C@H]1[C@@](C)(COC(C)=O)[C@H](OC(C)=O)CC[C@@]12C | 48.1 | Non-toxic |  |
| CC(=O)OC[C@@]1(C)[C@H](OC(C)=O)CC[C@@]2(C)[C@H]1[C@H](O)C(=O)[C@@H](C)[C@]21CC[C@@](C)(CCO)O1 | 41.7 | Non-toxic |  |
| CC(=O)OC[C@@]1(C)[C@H](OC(C)=O)CC[C@@]2(C)[C@H]1[C@H](OC(C)=O)C(=O)[C@@H](C)[C@]21CC[C@@](C)(CCO)O1 | 20.7 | Non-toxic |  |
| CC(=O)OC[C@@]1(C)[C@H](OC(C)=O)CC[C@]2(C)C(CCC(C)(O)CCO)=C(C)C(=O)[C@@H](OC(C)=O)[C@@H]12 (stereo partly drawn) |  |  | 50 |
| CC(=O)OCC[C@]1(C)CC[C@@]2(O1)[C@H](C)[C@@H](OC(C)=O)[C@@H](O)[C@H]1[C@@](C)(COC(C)=O)[C@H](OC(C)=O)CC[C@@]12C | 10 | Non-toxic |  |
| CC(=O)OCCC(C)(O)CCC1=C(C)C(=O)[C@@H](OC(C)=O)[C@H]2[C@@](C)(COC(C)=O)[C@H](OC(C)=O)CC[C@]12C (stereo partly drawn) | 12.7 | Non-toxic |  |

The remaining compounds from weak to strong by IC50 (BV-2 [2]), led by results:

| IC50 (BV-2 [2]) [µM] | Structure (SMILES) | Activity [1] | inhibition at 80 µM (BV-2 [3]) [%] |
| --- | --- | --- | --- |
| 63.7 | CC(=O)OCC[C@]1(C)CC[C@@]2(O1)[C@H](C)C(=O)[C@@H](OC(C)=O)[C@H]1[C@@](C)(COC(C)=O)[C@H](O)CC[C@@]12C | Non-toxic |  |
| 53.6 | CC(=O)OC[C@@]1(C)[C@H](O)CC[C@]2(C)C(CCC(C)(O)CCO)=C(C)C(=O)[C@@H](O)[C@@H]12 (stereo partly drawn) | Non-toxic |  |
| 45.7 | CC(=O)OCC[C@]1(C)CC[C@@]2(O1)[C@H](C)C(=O)[C@@H](O)[C@H]1[C@@](C)(COC(C)=O)[C@H](O)CC[C@@]12C | Non-toxic |  |
| 35.7 | COc1ccc2c(c1)c(CC(=O)O)c(C)n2C(=O)c1ccc(Cl)cc1 [INDOMETHACIN] |  |  |
| 16.2 | CC(=O)O[C@@H]1C(=O)[C@@H](C)[C@]2(CC[C@@](C)(CCO)O2)[C@@]2(C)CC[C@@H](OC(C)=O)[C@](C)(CO)[C@H]12 | Non-toxic |  |
| 13.2 | CC(=O)OCC[C@]1(C)CC[C@@]2(O1)[C@H](C)[C@@H](O)C(=O)[C@H]1[C@@](C)(COC(C)=O)[C@H](O)CC[C@@]12C | Non-toxic |  |
| 11 | CC(=O)OCC[C@]1(C)CC[C@@]2(O1)[C@H](C)[C@@H](O)[C@@H](OC(C)=O)[C@H]1[C@@](C)(COC(C)=O)[C@H](OC(C)=O)CC[C@@]12C | Non-toxic |  |
